Compound activity from PubChem.
Only some compounds are listed: those with a hit (about 3.3% of all), similar ones and a draw of the others.
SIAE inh: inhibitors of human sialic acid acetylesterase SIAE; Q9HAT2; SIAE FP-Rh probe binding, fluorescence polarization; inhibition, % at 9.66 µM; 370,000 compounds, 0.69% hits; AID 1053197;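 active = inhibition above a cutoff: mean of compounds within the control limits plus 3 SD of those, cut at about 17% in these data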;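 also: 0% = plate median of compound wells and 100% = probe without SIAE protein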
MBD2 inh: blocks human MBD2 binding to methylated DNA; 370,000 compounds, 0.31% hits; TR-FRET, MBD2 binding to methylated oligonucleotide; Q9UBB5; inhibition, % at 4.4 µM; in the data active = inhibition above about 13%
UHRF1 MBD2 ctr: blocks human UHRF1 binding to methylated DNA; Q96T88; UHRF1 binding to methylated oligo, TR-FRET; inhibition, % at 4.4 µM; 370,000 compounds, 0.75% hits; AID 687016; in the data active = inhibition above about 21%;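 also: UHRF1 SRA domain binding a hemimethylated CpG hairpin DNA probe; 0% = median of test compound wells and 100% = reference inhibitor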
LEDGF integ inh: blocks HIV-1 LEDGF/p75-dependent DNA integration | TR-FRET IN-LEDGF/p75 DNA integration, Eu/Cy5 | inhibition, % at 3.7 µM | 370,000 compounds, 0.64% hits | AID 743269;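 active = inhibition above the screen-wide mean plus 3 SD, cut at about 13% in these data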;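 also: signal is the Cy5 over europium emission ratio at 671 and 618 nm; 0% = plate median of compound wells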
TDP2 absorb: blocks human TDP2 phosphodiesterase activity. 370,000 compounds, 0.34% hits. inhibition, % at 12.8 µM. O95551. AID 720702. recombinant TDP2, T5PNP hydrolysis, p-nitrophenol absorbance 415 nm;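 active = inhibition above the mean of all tested compounds plus 3 SD, set per campaign, cut at about 25% in these data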;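 also: 0% = DMSO with enzyme and 100% = buffer with substrate but no TDP2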
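Material: recombinant human TDP2; quantity: TDP2 enzyme at 120 nM final; medium: Tris-HCl pH 7.5 with MgCl2; compound: single concentration, 12.8 µM nominal, with 1% DMSO; incubation: 2 h enzyme incubation at 37 °C; signal: epi absorbance; measure: percent inhibition; benchmarks: high control without enzyme, low control DMSO plus TDP2; repeats: singlicate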
PRMT1 inh: inhibitors of human PRMT1 | Q99873 | inhibition, % at 2.79 µM | recombinant PRMT1, activity-based probe fluorescence polarization | 370,000 compounds, 1.3% hits;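 active = inhibition above about 21% made by adding two undisclosed values, limit read from the data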
Target sequence (Q99873 whole entry, looked up): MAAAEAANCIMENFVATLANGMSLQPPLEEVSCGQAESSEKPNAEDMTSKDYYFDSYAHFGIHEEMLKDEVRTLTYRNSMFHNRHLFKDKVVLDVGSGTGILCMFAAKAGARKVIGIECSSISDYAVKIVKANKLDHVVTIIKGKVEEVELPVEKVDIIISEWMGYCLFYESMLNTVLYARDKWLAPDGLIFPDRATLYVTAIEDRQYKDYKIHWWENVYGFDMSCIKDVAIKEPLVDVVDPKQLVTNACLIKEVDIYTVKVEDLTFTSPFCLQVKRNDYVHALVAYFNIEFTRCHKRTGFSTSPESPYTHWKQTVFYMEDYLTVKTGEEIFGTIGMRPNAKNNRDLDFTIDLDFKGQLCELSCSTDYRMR
SIAE confirm: human SIAE inhibition, confirmation; shares compounds with SIAE inh; AID 1117263; 2,300 compounds, 13% hits; SIAE FP-Rh activity-based probe, fluorescence polarization; inhibition, % at 9.66 µM;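 active = mean inhibition of the replicates above the hit cutoff set in the primary screen, cut at about 17% in these data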;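 also: 0% = SIAE with DMSO and probe and 100% = probe without SIAE; inhibitors lower polarization as more probe stays unbound to SIAE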
Numbers without * were called inactive.

COc1cc(OC)c(C2Nc3cccc4cccc(c34)N2)c(OC)c1 was read as SIAE inh 21*, MBD2 inh -7, UHRF1 MBD2 ctr -7, LEDGF integ inh 4, TDP2 absorb 11, PRMT1 inh 21 and SIAE confirm 7.
CC(C)N(Cc1cn(Cc2ccccc2)nn1)S(=O)(=O)c1ccccc1Br was read as SIAE inh 1, MBD2 inh 1, UHRF1 MBD2 ctr -1, LEDGF integ inh 1, TDP2 absorb 5 and PRMT1 inh 2.
Screening CCC(CC)c1nnc(NC(=O)CS(=O)(=O)c2ccccc2)s1 returned SIAE inh 26*, MBD2 inh 2, UHRF1 MBD2 ctr 0, LEDGF integ inh -2, TDP2 absorb 8, PRMT1 inh 2 and SIAE confirm 5.
For CC(=O)c1cc(-c2ccc(-c3cc(C(=O)O)c4ccccc4n3)cc2)c(=O)n2c1CCC2 the results were SIAE inh -3, MBD2 inh 4, UHRF1 MBD2 ctr 1, LEDGF integ inh -3, TDP2 absorb -5 and PRMT1 inh 8.
COc1ccc(C(=O)Nc2ccc(N3CCOCC3)cc2)cc1S(=O)(=O)NC1CCCC1 was read as SIAE inh 17*, MBD2 inh 0, UHRF1 MBD2 ctr -6, LEDGF integ inh 0, TDP2 absorb 4, PRMT1 inh 1 and SIAE confirm -6.
Screening CCOC(=O)[C@]12CCCC3=C1N(CCC3)C(=O)[C@@H](CC(=O)N1CCN(C(=O)c3ccco3)CC1)C2 returned SIAE inh 0, MBD2 inh 1, UHRF1 MBD2 ctr -1, LEDGF integ inh -3, TDP2 absorb -1 and PRMT1 inh 0.
`COc1ccc(NC(=O)Cn2c(=O)oc3cc(Cl)ccc32)c(OC)c1` gave SIAE inh 17*, MBD2 inh -3, UHRF1 MBD2 ctr -2, LEDGF integ inh 1, TDP2 absorb 4, PRMT1 inh -1 and SIAE confirm 2.
`C#CCNC(=O)C[C@H]1C[C@@]2(C(=O)OC)C(=C[C@H](COCc3ccccc3)O[C@@H]2C)N(Cc2ccco2)C1=O` gave SIAE inh 4, MBD2 inh -3, UHRF1 MBD2 ctr 0, LEDGF integ inh 0, TDP2 absorb 1 and PRMT1 inh -2.
Screening CCOC(=O)C1CN(S(C)(=O)=O)c2cc(CC(=O)OC)ccc2O1 (stereo not drawn) returned SIAE inh 29*, MBD2 inh -1, UHRF1 MBD2 ctr 0, LEDGF integ inh 0, TDP2 absorb -4, PRMT1 inh -1 and SIAE confirm 5.
For CCN(CC)CCNC(=O)c1cc2c(-c3cccc(OC)c3)nn(C)c2s1 the results were SIAE inh -3, MBD2 inh 6, UHRF1 MBD2 ctr 7, LEDGF integ inh -2, TDP2 absorb 13 and PRMT1 inh -1.
Screening CCCC1CCC2(CCC(=O)N2CCO)CC1 (stereo not drawn) returned SIAE inh 0, MBD2 inh -1, UHRF1 MBD2 ctr 3, LEDGF integ inh 3, TDP2 absorb -5 and PRMT1 inh -5.
COc1ccc(S[C@]2(C(=O)N3CCN(c4ncccn4)CC3)CC(=O)N(c3ccsc3)[C@@H]2c2ccc(OC)cc2)cc1 was read as SIAE inh -11, MBD2 inh 3, UHRF1 MBD2 ctr 0, LEDGF integ inh -1, TDP2 absorb 4 and PRMT1 inh 2.
For COc1ccc2ccccc2c1C(O)c1nccn1C (stereo not drawn) the results were SIAE inh 57*, MBD2 inh -5, UHRF1 MBD2 ctr 4, LEDGF integ inh -2, TDP2 absorb 17, PRMT1 inh 85* and SIAE confirm 43*.
For COc1ccc(S(=O)(=O)n2nc(OC(=O)C3CCCCC3)cc2N)cc1 the results were SIAE inh 43*, MBD2 inh 1, UHRF1 MBD2 ctr 15, LEDGF integ inh 4, TDP2 absorb 2, PRMT1 inh 0 and SIAE confirm 50*.
For N#Cc1ccc(/C=C2\CC3(OC(=O)c4ccccc4)CCCN2C3)cc1 (stereo not drawn) the results were SIAE inh -8, MBD2 inh 5, UHRF1 MBD2 ctr 0, LEDGF integ inh -1, TDP2 absorb 0 and PRMT1 inh -1.
Cc1ccc(S(=O)(=O)NCCCNS(=O)(=O)c2ccc(C)cc2)cc1 was read as SIAE inh -5, MBD2 inh -1, UHRF1 MBD2 ctr 3, LEDGF integ inh 3, TDP2 absorb -4 and PRMT1 inh -1.
For COc1ccccc1-n1c(C)nc2cc(C(=O)O)ccc21 the results were SIAE inh 17*, MBD2 inh 2, UHRF1 MBD2 ctr 6, LEDGF integ inh -1, TDP2 absorb 2, PRMT1 inh 1 and SIAE confirm -2.
Screening CC(C)(C)N(NC(=O)Nc1ccc(Cl)cc1)C(=O)c1ccccc1 returned SIAE inh 17*, MBD2 inh -5, UHRF1 MBD2 ctr 0, LEDGF integ inh 1, TDP2 absorb -1, PRMT1 inh 0 and SIAE confirm -7.
Screening Cc1csc(SCC(=O)Nc2c(C)n(C)n(-c3ccccc3)c2=O)n1 returned SIAE inh 5, MBD2 inh 2, UHRF1 MBD2 ctr -1, LEDGF integ inh -2, TDP2 absorb 3 and PRMT1 inh -1.
For O=C(CCc1c[nH]c2ccccc12)NCc1cccc(Cl)c1 the results were SIAE inh 3, MBD2 inh 2, UHRF1 MBD2 ctr -2, LEDGF integ inh 2, TDP2 absorb 8 and PRMT1 inh 2.
C/C(=N\NC(=O)c1ccc(N2CCCC2=O)cc1)c1ccccc1 was read as SIAE inh -1, MBD2 inh 1, UHRF1 MBD2 ctr -1, LEDGF integ inh 2, TDP2 absorb -5 and PRMT1 inh 0.
For Cn1c(=O)c(N)c2c3c(c(Br)ccc31)C(=O)c1ccccc1-2 the results were SIAE inh 28*, MBD2 inh -20, UHRF1 MBD2 ctr -60, LEDGF integ inh -4, TDP2 absorb 19, PRMT1 inh 180* and SIAE confirm 25*.
O=C(NCC1CCCO1)c1ccccc1 (stereo not drawn) was read as SIAE inh 17*, MBD2 inh 1, UHRF1 MBD2 ctr -3, LEDGF integ inh 1, TDP2 absorb 3, PRMT1 inh -4 and SIAE confirm 4.
